Measurements: PMC11904669 (ACS Omega, 2025)
*1 amine or outer side, *2 acyl side, *3 side chain or, on linkers, in order; H or OH if unused. Where a SMILES comes first, the peptide text is derived from it. Where no end group is shown, it is not given here. Side-chain parts run from the residue outwards. The star is where a group is joined. C20 diacid = O=C(O)CCCCCCCCCCCCCCCCCCC(=O)*; γGlu = O=C(O)[C@H](CCC(=O)[*:2])N[*:1]; PEG2 = NCCOCCOCCC(=O)O

Columns and labels:
COL1α1 = test: Western blot of COL1α1; assay type: cell-based, human; conditions: TGF-β-treated LX2 cells, 10 μM, 24 h, Western blot (Figure 4)
α-SMA = test: Western blot of α-SMA in TGF-β-induced LX2 cells; assay type: cell-based, human; conditions: TGF-β-treated LX2 cells, 10 μM, 24 h, Western blot (Figure 4)
In short: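 LX2 human hepatic stellate cells were grown in DMEM with 10% FBS and 1% penicillin-streptomycin at 37 °C, 5% CO2. Cells were induced with TGF-β (10 ng/mL) with or without 10 μM test compound for 24 h. Lysates in RIPA buffer were BCA-quantified, run on SDS-PAGE and transferred to PVDF. Primary antibody was applied overnight at 4 °C, then ECL detection. Densitometry was normalized to GAPDH; n = 3.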

p-ERK = test: Western blot of p-Erk/Erk in liver, CCl4-induced liver fibrosis model; assay type: in vivo, mouse; conditions: CCl4 mice, 250 μg/kg i.p. daily for 4 weeks
In short: (§1)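 Male C57BL/6J mice with CCl4 fibrosis (20% in corn oil s.c., every 2 days, 8 weeks) received test compound 250 μg/kg i.p. daily over the final 4 weeks. Liver tissue was snap-frozen and stored at −80 °C, then lysed in RIPA buffer and BCA-quantified. Samples went through SDS-PAGE and PVDF transfer, overnight primary antibody at 4 °C, and ECL. Phospho-protein densitometry was normalized to GAPDH; n = 5.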

p-Smad3 = test: Western blot of p-Smad3/Smad3 in liver, CCl4-induced liver fibrosis model; assay type: in vivo, mouse; conditions: CCl4 mice, 250 μg/kg i.p. daily for 4 weeks
In short: as §1

[1] = test system: CCl4-induced liver fibrosis model; test: Serum ALT, CCl4-induced liver fibrosis model; assay type: in vivo, mouse; conditions: CCl4 mice, 250 μg/kg i.p. daily for 4 weeks
In short: (§2)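 CCl4 (20% in corn oil, s.c., every 2 days, 8 weeks) fibrotic male C57BL/6J mice received test compound 250 μg/kg i.p. daily for the last 4 weeks. After the final dose, mice were fasted 9 h and euthanized 8 h later. Blood was drawn retro-orbitally under anesthesia and spun at 1000g for 15 min; serum was stored at −80 °C. ALT or AST was measured by commercial kit; n = 5.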

[2] = test system: CCl4-induced liver fibrosis model; test: Serum AST, CCl4-induced liver fibrosis model; assay type: in vivo, mouse; conditions: CCl4 mice, 250 μg/kg i.p. daily for 4 weeks
In short: as §2

[3] = test system: CCl4-induced liver fibrosis model; test: Hydroxyproline in liver tissue, CCl4-induced liver fibrosis model; assay type: in vivo, mouse; conditions: CCl4 mice, 250 μg/kg i.p. daily for 4 weeks, n = 5
In short: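 Liver fibrosis was induced in male C57BL/6J mice (6–8 wk) by s.c. 20% CCl4 in corn oil (5 mL/kg) every 2 days for 8 weeks, with corn-oil controls. Test compound was given at 250 μg/kg i.p. daily for the final 4 weeks. Livers were snap-frozen in liquid nitrogen, kept at −80 °C, and assayed for hydroxyproline; n = 5.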

[4] = test system: CCl4-induced liver fibrosis model; test: SOD in liver tissue, CCl4-induced liver fibrosis model; assay type: in vivo, mouse; conditions: CCl4 mice, 250 μg/kg i.p. daily for 4 weeks, n = 5
[5] = test system: CCl4-induced liver fibrosis model; test: GSH in liver tissue, CCl4-induced liver fibrosis model; assay type: in vivo, mouse; conditions: CCl4 mice, 250 μg/kg i.p. daily for 4 weeks, n = 5
[6] = test system: CCl4-induced liver fibrosis model; test: Liver histology; assay type: in vivo, mouse; conditions: CCl4 mice, 250 μg/kg i.p. daily for 4 weeks
In short: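 CCl4 model: male C57BL/6J mice, s.c. 20% CCl4 in corn oil every 2 days for 8 weeks, test compound 250 μg/kg i.p. daily during the last 4 weeks. Livers were fixed in 10% formaldehyde, deparaffinized and rehydrated. Sections got H&E, Sirius red (10 fields at 20× per liver) and IHC for α-SMA and COL1α1. Positive area was quantified excluding large bile ducts and vessels; n = 5.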

C57BL/6J mice = test: General observation of mice during peptide treatment; assay type: in vivo, mouse; conditions: CCl4 mice, 250 μg/kg i.p. daily for 4 weeks
In short: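 Male C57BL/6J mice (6–8 wk, 20–24 g) received 20% CCl4 in corn oil s.c. (5 mL/kg) every 2 days for 8 weeks, with corn-oil-injected controls. Test compound was given i.p. at 250 μg/kg daily over the last 4 weeks. Appearance, behavior and food intake were observed, and body weight was monitored (n = 5−7).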

Serum stability analysis = assay type: in vitro ADME
In short: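 Peptide (5 mM) was incubated in mouse serum at 37 °C for 0, 0.25, 1, 2, 4, 8, 16 and 24 h. Reactions were quenched with ice-cold acetonitrile, vortexed 10 s and left 1 min. Water containing 1% TFA was then added, the mix was centrifuged at 13,000g for 10 min, and the supernatant was collected for analysis.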

FN and COL1α1 = test: Western blot of FN and COL1α1 in TGF-β-induced LX2 cells; assay type: cell-based, human; conditions: 10 μM
LX2 cells = test: CCK-8 assay of cell growth; assay type: cell-based, human; conditions: high concentration 64.0 μM

CC(C)C[C@H](NC(=O)[C@@H]1CCCN1C(=O)[C@H](Cc1ccccc1)NC(=O)CNC(=O)[C@@H]1CCCN1C(=O)[C@H](C)NC(=O)[C@H](CCCCNC(=O)CCOCCOCCNC(=O)CCOCCOCCNC(=O)CC[C@H](NC(=O)CCCCCCCCCCCCCCCCCCC(=O)O)C(=O)O)NC(=O)CNC(=O)[C@H](Cc1ccccc1)NC(=O)[C@@H](N)[C@@H](C)O)C(=O)NCC(=O)N[C@@H](CO)C(N)=O [S6-FA] (H-TFGK([PEG2-PEG2-γGlu-C20 diacid])APGFPLGS-NH2)
expression of COL1α1 (COL1α1): conspicuously decreased | expression of α-SMA (α-SMA): conspicuously decreased | phosphorylation of ERK in liver (p-ERK): effectively inhibited | phosphorylation of Smad3 in liver (p-Smad3): effectively inhibited | ALT serum level [1]: remarkably reduced | AST serum level [2]: remarkably reduced | HYP content in liver tissue [3]: significantly decreased | content of SOD in liver tissue versus CCl4 group [4]: significantly higher | content of GSH in liver tissue versus CCl4 group [5]: significantly higher | collagen deposition (Sirius red) ([6]; n = 5): more efficacious outcomes in reducing collagen deposition compared to T6-S | fibrosis markers α-SMA and COL1α1 (IHC) ([6]; versus control group and T6-S group): notably lower | appearance, behavior, food intake, body weight (C57BL/6J mice): no abnormalities | half-life at 5 mM (Serum stability analysis; mouse): ~24 h

CC(C)C[C@@H]1NC(=O)[C@@H]2CCCN2C(=O)[C@H](Cc2ccccc2)NC(=O)CNC(=O)[C@@H]2CCCN2C(=O)[C@H](C)NC(=O)CNC(=O)CNC(=O)[C@H](Cc2ccccc2)NC(=O)[C@H]([C@@H](C)O)NC(=O)[C@H](CO)NC(=O)CNC1=O [S19] (cyclo(APGFPLGSTFGG))
effect on expression of FN and COL1α1 (FN and COL1α1): diminished the inhibitory impacts

TFGGAPGFPLGS [T6-S]
growth of LX2 cells (CCK-8) (LX2 cells): did not affect the growth | peptide detectable by HPLC after incubation in serum (Serum stability analysis; mouse serum, 37 °C, 5 mM peptide, RP-HPLC-MS, 1 h): 50%

TFGGAPGFPLGSPLSSVFPR [T6, reference compound]
growth of LX2 cells (CCK-8) (LX2 cells): did not affect the growth

TFGKAPGFPLGS [S6]
appearance, behavior, food intake, body weight (C57BL/6J mice): no abnormalities
